Source: ChEMBL document CHEMBL2034925, “Isoprenylated flavonoid and adipogenesis-promoting constituents of Dodonaea viscosa” (2012)
The source made the active and inactive calls. The rule behind the calls is not given here.

Assays:
[1] = tested on: 3T3-L1; experiment: Adipogenic activity in mouse 3T3L1 cells assessed as increase in triglyceride level at 3 uM after 8 days relative to control; type: functional
Outline: (§1)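 3T3L1 fibroblasts grown in DMEM/10% newborn calf serum, 37 °C, 5% CO2. Two days post-confluence, differentiation induced with 2 μg/mL insulin, 1 μM dexamethasone, 125 μM IBMX in DMEM/10% FBS. Medium was then changed every two days to 10% FBS/DMEM plus 2 μg/mL insulin. Compounds added at induction and kept 8 days. Cells lysed by three freeze/thaw cycles; triglyceride measured by enzymatic kit.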

[2] = tested on: 3T3-L1; experiment: Adipogenic activity in mouse 3T3L1 cells assessed as upregulation of GLUT4 gene expression at 3 to 30 uM by RT-PCR analysis; type: functional, cell-based
Outline: (§2)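 In differentiating 3T3L1 cells (insulin/dexamethasone/IBMX induction, compounds added at induction), total RNA extracted with TRIzol, reverse-transcribed, then quantitative PCR run with mouse primers for GLUT4 or aP2, with β-actin as reference gene.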

[3] = tested on: 3T3-L1; experiment: Adipogenic activity in mouse 3T3L1 cells assessed as increase in triglyceride level at 30 uM after 8 days relative to control; type: functional; outline: as §1
[4] = tested on: 3T3-L1; experiment: Adipogenic activity in mouse 3T3L1 cells assessed as increase in triglyceride level at 10 uM after 8 days relative to control; type: functional; outline: as §1
[5] = tested on: 3T3-L1; experiment: Adipogenic activity in mouse 3T3L1 cells assessed as upregulation of ap2 protein expression at 3 to 30 uM by […] analysis; type: functional, cell-based
[6] = tested on: 3T3-L1; experiment: Adipogenic activity in mouse 3T3L1 cells assessed as intracellular lipid droplet accumulation at 10 to 30 uM after 8 days by oil red O staining; type: functional, cell-based
Outline: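 3T3L1 fibroblasts, differentiation induced 2 days post-confluence with insulin (2 μg/mL), dexamethasone (1 μM), IBMX (125 μM) in 10% FBS/DMEM, then insulin-supplemented 10% FBS/DMEM changed every 2 days. Compounds present from induction. After 8 days of differentiation, cells stained with Oil Red O and photographed.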

[7] = tested on: 3T3-L1; experiment: Adipogenic activity in mouse 3T3L1 cells assessed as upregulation of ap2 gene expression at 3 to 30 uM by RT-PCR analysis; type: functional, cell-based; outline: as §2
[8] = tested on: 3T3-L1; experiment: Adipogenic activity in mouse 3T3L1 cells assessed as upregulation of GLUT4 protein expression at 3 to 30 uM by […] analysis; type: functional, cell-based
Outline: (§3)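 Differentiating 3T3L1 cells (insulin/dexamethasone/IBMX induction, compounds added at induction) harvested in RIPA buffer with protease inhibitors. Proteins resolved by SDS-PAGE and blotted onto PVDF. Blots probed with primary antibodies to GLUT4 or aP2 and β-actin, then HRP-conjugated secondary antibodies.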

[9] = tested on: 3T3-L1; experiment: Adipogenic activity in mouse 3T3L1 cells assessed as increase in triglyceride level after 8 days relative to control; type: functional, cell-based; outline: as §1
[10] = tested on: 3T3-L1; experiment: Adipogenic activity in mouse 3T3L1 cells assessed as upregulation of ap2 protein expression at 3 to 10 uM by […] analysis; type: functional, cell-based; outline: as §3
[11] = tested on: 3T3-L1; experiment: Adipogenic activity in mouse 3T3L1 cells assessed as upregulation of GLUT4 protein expression at 3 to 10 uM by […] analysis; type: functional, cell-based; outline: as §3
[12] = tested on: 3T3-L1; experiment: Adipogenic activity in mouse 3T3L1 cells assessed as increase in triglyceride level at 1 uM after 8 days relative to control; type: functional; outline: as §1

Structure (SMILES): COc1c(-c2cc(CC=C(C)C)c(O)c(CCC(C)CO)c2)oc2cc(O)cc(O)c2c1=O (stereo not drawn) [DODOVISCIN H]
- Activity [1]: 263.1%

Structure (SMILES): COc1cc(O)c2c(c1)O[C@H](c1cc(O)cc(O)c1)CC2=O [BLUMEATIN]
- Activity [2]: Active
- Activity [3]: 219.2%
- Activity [1]: 121.2%
- Activity [4]: 161.3%
- Activity [5]: Active
- Activity [6]: Active
- Activity [7]: Active
- Activity [8]: Active

Structure (SMILES): COc1c(O)cc2oc(-c3ccc(O)cc3)c(OC)c(=O)c2c1O
- Activity [9]: inactive

Structure (SMILES): COc1cc(O)c2c(c1)O[C@H](c1ccc(O)cc1)CC2=O [SAKURANETIN]
- Activity [3]: 459.4%
- Activity [1]: 278.8%
- Activity [4]: 419.9%

Structure (SMILES): COc1c(-c2cc(CC=C(C)C)c(O)c(C/C=C(\C)CO)c2)oc2cc(O)cc(O)c2c1=O [DODOVISCIN E]
- Activity [1]: 280.2%

Structure (SMILES): C=C(C)C(O)Cc1cc(-c2oc3cc(O)c(OC)c(O)c3c(=O)c2OC)cc(CC=C(C)C)c1O (stereo not drawn) [DODOVISCIN B]
- Activity [1]: 328.1%

Structure (SMILES): COc1c(-c2ccc(O)c(CCC(C)CO)c2)oc2cc(O)cc(O)c2c1=O (stereo not drawn) [DODOVISCIN I]
- Activity [1]: 189.6%

Structure (SMILES): COc1c(O)cc2oc(-c3cc(CC=C(C)C)c(O)c(CCC(C)CO)c3)c(OC)c(=O)c2c1O (stereo not drawn)
- Activity [2]: Active
- Activity [1]: 233%
- Activity [10]: Active
- Activity [4]: 289.8%
- Activity [6]: Active
- Activity [7]: Active
- Activity [11]: Active

Structure (SMILES): COc1c(O)cc2oc(-c3cc(CC=C(C)C)c(O)c(C/C=C(\C)CO)c3)c(OC)c(=O)c2c1O [DODOVISCIN G]
- Activity [1]: 355.7%

Structure (SMILES): COc1c(O)cc2oc(-c3cc(CC=C(C)C)c(O)c(C[C@H](O)C(C)(C)O)c3)c(OC)c(=O)c2c1O [DODOVISCIN D]
- Activity [3]: 198.2%
- Activity [1]: 103.2%
- Activity [4]: 117.8%

Structure (SMILES): COc1c(O)cc2oc(-c3cc(CC=C(C)C)c(O)c(CC=C(C)C)c3)c(OC)c(=O)c2c1O
- Activity [1]: 256.2%

Structure (SMILES): CN(CCOc1ccc(CC2SC(=O)NC2=O)cc1)c1ccccn1 (stereo not drawn) [ROSIGLITAZONE]
- Activity [12]: 335.6%

Structure (SMILES): C=C(C)C(O)Cc1cc(-c2oc3cc(O)c(OC)c(O)c3c(=O)c2OC)cc(CCC(C)CO)c1O (stereo not drawn) [DODOVISCIN A]
- Activity [2]: Active
- Activity [1]: 138.5%
- Activity [10]: Active
- Activity [4]: 248.3%
- Activity [6]: Active
- Activity [7]: Active
- Activity [11]: Active

Structure (SMILES): COc1c(-c2ccc(O)cc2)oc2cc(O)cc(O)c2c1=O
- Activity [9]: inactive

Structure (SMILES): COc1c(-c2cc(CC=C(C)C)c(O)c(CC=C(C)C)c2)oc2cc(O)cc(O)c2c1=O
- Activity [1]: 169.9%
